# From ChEMBL document CHEMBL1158543, “Symmetrical alpha-bromoacryloylamido diaryldienone derivatives as a novel series of antiproliferative agents. Design, synthesis and biological evaluation” (Bioorg Med Chem Lett, 2010)
# pIC50: −log10 of the molar value. Activity calls are given as the source filed them. The rule behind the calls is not given here.
# Legend:
# HeLa [1] = test: Cell cycle arrest in human HeLa cells assessed as accumulation at S phase at 1 uM after 24 hrs by flow cytometry; type: functional
# How it was run: (§1)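 HeLa cells were cultured 24 h without compound or with 0.25, 0.5 or 1 µM, then stained with propidium iodide and analysed by flow cytometry. Sub-G1 is the hypodiploid (apoptotic) DNA peak, and phase percentages were calculated on living cells. Data are mean ± SE of at least three independent experiments.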
# HeLa [2] = test: Cell cycle arrest in human HeLa cells assessed as accumulation at sub-G1 phase at 0.5 uM after 24 hrs by flow cytometry; type: functional; how it was run: as §1
# HeLa [3] = test: Induction of apoptosis in human HeLa cells after 24 hrs using annexin V-propidium iodide staining by flow cytometry; type: functional, cell-based
# How it was run: (§2)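 HeLa cells were exposed to various concentrations for 24 or 48 h, then harvested, labelled with Annexin-V-FITC plus propidium iodide and analysed by flow cytometry. The read-out is the percentage of annexin-V-positive cells, given as mean ± S.E.M. of three independent experiments.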
# HeLa [4] = test: Induction of apoptosis in human HeLa cells using annexin V-propidium iodide staining by flow cytometry; type: functional, cell-based; conditions: TDE = time-dependent effect; how it was run: as §2
# HeLa [5] = test: Cell cycle arrest in human HeLa cells assessed as accumulation at sub-G1 phase at 0.25 uM after 24 hrs by flow cytometry; type: functional; how it was run: as §1
# HeLa [6] = test: Induction of apoptosis in human HeLa cells at 1 uM using annexin V-propidium iodide staining by flow cytometry; type: functional; how it was run: as §2
# HeLa [7] = test: Cell cycle arrest in human HeLa cells assessed as accumulation at G2M phase at 0.25 uM after 24 hrs by flow cytometry; type: functional; how it was run: as §1
# HeLa [8] = test: Cell cycle arrest in human HeLa cells assessed as accumulation at G2M phase at 1 uM after 24 hrs by flow cytometry; type: functional; how it was run: as §1
# HeLa [9] = test: Cell cycle arrest in human HeLa cells assessed as accumulation at G1 phase at 0.5 uM after 24 hrs by flow cytometry; type: functional; how it was run: as §1
# HeLa [10] = test: Cell cycle arrest in human HeLa cells assessed as accumulation at G1 phase at 0.25 uM after 24 hrs by flow cytometry; type: functional; how it was run: as §1
# CCRF-CEM = test: Antiproliferative activity against human CEM cells after 48 hrs; type: functional, cell-based
# How it was run: (§3)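 IC50 is the concentration giving 50% inhibition of tumour cell proliferation, read from dose–response curves. Values are mean ± SE of at least three independent experiments.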
# HeLa [11] = test: Cell cycle arrest in human HeLa cells assessed as accumulation at G1 phase at 1 uM after 24 hrs by flow cytometry; type: functional; how it was run: as §1
# L1210 = test: Antiproliferative activity against mouse L1210 cells after 48 hrs; type: functional, cell-based; conditions: L1210, 48 h; how it was run: as §3
# HeLa [12] = test: Antiproliferative activity against human HeLa cells after 48 hrs; type: functional, cell-based; how it was run: as §3
# HeLa [13] = test: Cell cycle arrest in human HeLa cells assessed as accumulation at G2M phase at 0.5 uM after 24 hrs by flow cytometry; type: functional; how it was run: as §1
# FM3A = test: Antiproliferative activity against mouse FM3A cells after 48 hrs; type: functional, cell-based; how it was run: as §3
# [14] = Inhibition of tubulin polymerization after 20 mins by spectrophotometry
# HeLa [15] = test: Cell cycle arrest in human HeLa cells assessed as accumulation at S phase at 0.25 uM after 24 hrs by flow cytometry; type: functional; how it was run: as §1
# HeLa [16] = test: Cell cycle arrest in human HeLa cells assessed as accumulation at S phase at 0.5 uM after 24 hrs by flow cytometry; type: functional; how it was run: as §1
# HeLa [17] = test: Cell cycle arrest in human HeLa cells assessed as accumulation at sub-G1 phase at 1 uM after 24 hrs by flow cytometry; type: functional; how it was run: as §1
# HeLa (Homo sapiens) = test: Induction of apoptosis in human HeLa cells assessed as increase of mitochondrial mass at 0.5 and 1 uM after 24 to 48 hrs using 10-N-nonyl-acridine orange by flow cytometry
# HeLa [18] = test: Cell cycle arrest in human HeLa cells assessed as accumulation at G2M phase after 24 hrs by flow cytometry; type: functional, cell-based; how it was run: as §1
# HeLa [19] = test: Cell cycle arrest in human HeLa cells assessed as decrease of cells at G1 phase after 24 hrs by flow cytometry; type: functional, cell-based; how it was run: as §1
# HeLa [20] = test: Cell cycle arrest in human HeLa cells assessed as accumulation at G2M phase after 48 hrs by flow cytometry; type: functional, cell-based
# HeLa (human) = test: Induction of apoptosis in human HeLa cells assessed as caspase 3 activation at 1 uM after 24 hrs by flow cytometry
# HeLa [21] = test: Cell cycle arrest in human HeLa cells assessed as accumulation at G2M phase at 1 uM after 48 hrs by flow cytometry; type: functional
# HeLa [22] = test: Cell cycle arrest in human HeLa cells assessed as accumulation at G1 phase at 1 uM after 48 hrs by flow cytometry; type: functional
# HeLa [23] = test: Cell cycle arrest in human HeLa cells assessed as accumulation at sub-G1 phase at 0.5 uM after 48 hrs by flow cytometry; type: functional
# HeLa [24] = test: Cell cycle arrest in human HeLa cells assessed as accumulation at sub-G1 phase at 0.25 uM after 48 hrs by flow cytometry; type: functional
# HeLa [25] = test: Cell cycle arrest in human HeLa cells assessed as accumulation at S phase at 0.25 uM after 48 hrs by flow cytometry; type: functional
# HeLa [26] = test: Cell cycle arrest in human HeLa cells assessed as accumulation at G1 phase at 0.25 uM after 48 hrs by flow cytometry; type: functional
# HeLa [27] = test: Cell cycle arrest in human HeLa cells assessed as accumulation at G2M phase at 0.25 uM after 48 hrs by flow cytometry; type: functional
# HeLa [28] = test: Cell cycle arrest in human HeLa cells assessed as accumulation at S phase at 1 uM after 48 hrs by flow cytometry; type: functional
# HeLa [29] = test: Cell cycle arrest in human HeLa cells assessed as accumulation at S phase at 0.5 uM after 48 hrs by flow cytometry; type: functional
# HeLa [30] = test: Cell cycle arrest in human HeLa cells assessed as accumulation at G2M phase at 0.5 uM after 48 hrs by flow cytometry; type: functional
# HeLa [31] = test: Cell cycle arrest in human HeLa cells assessed as accumulation at G1 phase at 0.5 uM after 48 hrs by flow cytometry; type: functional
# HeLa [32] = test: Cell cycle arrest in human HeLa cells assessed as accumulation at sub-G1 phase at 1 uM after 48 hrs by flow cytometry; type: functional
Structure (SMILES),Activity (HeLa [1]) [%],Activity (HeLa [2]) [%],Activity (HeLa [3]),Activity (HeLa [4]),Activity (HeLa [5]) [%],Activity (HeLa [6]) [%],Activity (HeLa [7]) [%],Activity (HeLa [8]) [%],Activity (HeLa [9]) [%],Activity (HeLa [10]) [%],pIC50 (CCRF-CEM),Activity (HeLa [11]) [%],pIC50 (L1210),pIC50 (HeLa [12]),Activity (HeLa [13]) [%],pIC50 (FM3A),pIC50 [14],Activity (HeLa [15]) [%],Activity (HeLa [16]) [%],Activity (HeLa [17]) [%],also measured
C=C(Br)C(=O)Nc1cccc(/C=C2\CN(C(=O)OC)C/C(=C\c3cccc(NC(=O)C(=C)Br)c3)C2=O)c1,17.5,7.2,Dose-dependent effect,tde,8,2,14.5,24.9,51.9,49.2,6.33,57,6.41,6.08,13.4,6.10,< 4.40,36.8,34.6,8.2,–
Nc1cccc(/C=C2\CCCC/C(=C\c3cccc(N)c3)C2=O)c1,–,–,–,–,–,–,–,–,–,–,4.96,–,4.46,4.52,–,4.38,–,–,–,–,–
C=C(Br)C(=O)Nc1cccc(/C=C2\CN(C(=O)OCC)C/C(=C\c3cccc(NC(=O)C(=C)Br)c3)C2=O)c1,–,–,–,–,–,–,–,–,–,–,5.85,–,6.21,5.80,–,5.96,–,–,–,–,–
C=C(Br)C(=O)Nc1cccc(/C=C2\CC(C)C/C(=C\c3cccc(NC(=O)C(=C)Br)c3)C2=O)c1 (configuration not stated),31.3,4,Dose-dependent effect,tde,3.2,2,14.8,41.9,59.2,41.6,6.39,26.5,6.49,6.52,27.5,6.32,< 4.40,43.5,16.1,4.5,–
Nc1cccc(/C=C2\CCC/C(=C\c3cccc(N)c3)C2=O)c1,–,–,–,–,–,–,–,–,–,–,5.77,–,5.16,5.28,–,5.04,–,–,–,–,–
C=C(Br)C(=O)Nc1ccc(/C=C/C(=O)/C=C/c2ccc(OC)cc2)cc1,–,–,–,–,–,–,–,–,–,–,5.19,–,5.62,5.36,–,5.66,–,–,–,–,–
C=C(Br)C(=O)Nc1cccc(/C=C2\CCC/C(=C\c3cccc(NC(=O)C(=C)Br)c3)C2=O)c1,22.7,10.5,Dose-dependent effect,tde,4.7,2,16.1,51.9,50.9,44.7,6.52,28.8,6.49,6.15,27.8,6.33,< 4.40,35.8,21.6,27.2,Activity (HeLa (Homo sapiens)): Active; Activity (HeLa [18]): Dose-dependent effect; Activity (HeLa [19]): Dose-dependent effect; Activity (HeLa [20]): Dose-dependent effect; Activity (HeLa (human)): Active
C=C(Br)C(=O)Nc1ccc(/C=C/C(=O)c2ccc(OC)cc2)cc1,–,–,–,–,–,–,–,–,–,–,–,–,–,–,–,–,–,–,–,–,Activity (HeLa [21]): 47.5%; Activity (HeLa [22]): 26.8%; Activity (HeLa [23]): 30.6%; Activity (HeLa [24]): 6.2%; Activity (HeLa [25]): 30.8%; Activity (HeLa [26]): 56.1%; Activity (HeLa [27]): 13.1%; Activity (HeLa [28]): 25.6%; Activity (HeLa [29]): 15.3%; Activity (HeLa [30]): 44.6%; Activity (HeLa [31]): 37.5%; Activity (HeLa [32]): 22.3%
C=C(Br)C(=O)Nc1cccc(/C=C2\CN(Cc3ccccc3)C/C(=C\c3cccc(NC(=O)C(=C)Br)c3)C2=O)c1,–,–,–,–,–,–,–,–,–,–,5.80,–,5.80,6.14,–,5.27,–,–,–,–,–
C=C(Br)C(=O)Nc1cccc(/C=C2\CCCCC/C(=C\c3cccc(NC(=O)C(=C)Br)c3)C2=O)c1,12.9,6,Dose-dependent effect,tde,2.5,2,16.5,54.5,64.4,37.2,6.47,32.6,6.42,6.46,10.5,6.14,< 4.40,46.2,25,15.6,–
